{
  "source": "PubChem BioAssay AID624467",
  "about": "(The Scripps Research Institute Molecular Screening Center, 2012)",
  "note": "The whole screen tested about 360,000 compounds, of which about 3,600 (1%) were called active.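 The calls were made as follows: active = activation above the mean activation of all test compounds in the run plus 3 SD (cut at about 38% in these data); inactive = the rest.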 For the sample, actives were picked, then their nearest neighbours and some compounds at random.",
  "data": [
    {"molecular_target": "Trace amine-associated receptor 1 (Homo sapiens) (UniProt Q96RJ0)", "sequence (Q96RJ0 whole entry, looked up)": "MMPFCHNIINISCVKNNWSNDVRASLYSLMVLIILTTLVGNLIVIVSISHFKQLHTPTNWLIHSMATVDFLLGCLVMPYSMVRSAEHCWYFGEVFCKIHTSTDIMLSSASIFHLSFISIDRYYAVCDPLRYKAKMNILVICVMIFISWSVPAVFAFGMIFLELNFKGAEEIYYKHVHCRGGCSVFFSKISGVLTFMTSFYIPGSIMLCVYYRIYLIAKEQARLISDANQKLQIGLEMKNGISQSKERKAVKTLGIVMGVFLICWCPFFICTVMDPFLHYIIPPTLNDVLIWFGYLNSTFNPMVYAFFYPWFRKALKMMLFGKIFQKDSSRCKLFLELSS", "experiment": "human TAAR1 agonists, primary screen, Fluo-8 calcium fluorescence, CHO RD-HGA16 cells (AID 624467)", "conditions": "CHO RD-HGA16 TAAR1, Fluo-8 calcium fluorescence; at 3 µM; hits give high values; vehicle wells 0%, saturating PEA agonist 100%", "outline": "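Benchmarks: low control DMSO, high control PEA (EC100); System: CHO RD-HGA16 cells carrying human TAAR1 plus Gα16; Detection: Fluo-8 fluorescence, 5 s baseline then 140 s kinetic read; Schedule: 17-24 h plating, Fluo-8 75 min 37 °C, 30 min RT; Read-out basis: % activation from peak over basal fluorescence ratio, DMSO-to-PEA scaled.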", "values": [
      {"smiles": "CCOC(=O)c1cc2c(=O)[nH]c(C(Cl)(Cl)Cl)nc2o1", "activation": "2.83% (inactive)"},
      {"smiles": "CCCc1nnc(NC(=O)CCC(=O)N2CCN(S(=O)(=O)c3ccc(OC)cc3)CC2)s1", "activation": "4.53% (inactive)"},
      {"smiles": "CCCn1nc2cc(C(=O)NCc3ccccc3)ccc2c1OCC", "activation": "3.65% (inactive)"},
      {"smiles": "CCCCCCCCCCOC(=O)Cn1c(COc2ccc(C)cc2)[n+](C)c2ccccc21", "activation": "74.1% (active)"},
      {"smiles": "CCn1nccc1C(=O)Nc1ccc(S(=O)(=O)NC23CC4CC(CC(C4)C2)C3)cc1", "activation": "42.5% (active)"},
      {"smiles": "NS(=O)(=O)c1ccc(NC(=S)NC(=O)c2cccnc2)cc1", "activation": "0.75% (inactive)"},
      {"smiles": "CCCc1ccc(OCC(=O)NNC(=S)NC(=O)c2ccco2)cc1", "activation": "83.4% (active)"},
      {"smiles": "CC1CCN(c2c(NCc3ccc(C(=O)NCc4ccccc4)cc3)c(=O)c2=O)CC1", "activation": "0.05% (inactive)"},
      {"smiles": "Cc1ccnc(NC(=O)C(C)N2C(=O)c3ccccc3C2=O)c1", "note": "(centres undefined)", "activation": "2.11% (inactive)"},
      {"smiles": "COC(=O)C(C(=O)OC)c1ccccc1NS(=O)(=O)c1cccc2ccccc12", "activation": "-0.61% (inactive)"},
      {"smiles": "CC(C)CC(=O)NC(=S)NNC(=O)c1cccc([N+](=O)[O-])c1", "activation": "20.7% (inactive)"},
      {"smiles": "COc1ccc(CNC(=O)COC(=O)C2=Cc3ccccc3OC2)cc1", "activation": "43.4% (active)"},
      {"smiles": "CCc1cc(=O)oc2c(C)c(OCC(=O)NCCN3CCOCC3)ccc12", "activation": "2.36% (inactive)"},
      {"smiles": "O=C(Nc1nnc(COc2ccccc2)s1)Nc1ccccc1F", "activation": "-0.19% (inactive)"},
      {"smiles": "CCCc1cc(C(=O)Nc2ccc(C(=O)OC)cc2)cs1", "activation": "42.9% (active)"},
      {"smiles": "CC1CCN(C(=O)CCNC(=O)c2ccccc2)CC1", "activation": "1.29% (inactive)"},
      {"smiles": "COc1cccc(-c2cnc(OC(C)(C)C)nc2OC(C)(C)C)c1", "activation": "47.4% (active)"},
      {"smiles": "O=Cc1c(NCCCN2CCCC2=O)c2ccccc2[nH]c1=O", "activation": "1.42% (inactive)"},
      {"smiles": "O=C1NC[C@H](CCCCN2CCN(CCc3ccccc3)C(=O)C2=O)N(CC2CCCCC2)C1=O", "activation": "1.95% (inactive)"},
      {"smiles": "COc1ccc(CCNC(=O)COC(=O)Cc2ccccc2F)cc1", "activation": "2.06% (inactive)"},
      {"smiles": "O=C(O)C1C2C=CC(O2)C1C(=O)NCCc1cccc(Cl)c1", "note": "(centres undefined)", "activation": "76.8% (active)"},
      {"smiles": "COc1ccc(-c2ccc3c(n2)CCCN3S(=O)(=O)c2ccc(C)cc2)cc1", "activation": "1.61% (inactive)"},
      {"smiles": "CCOC(=O)c1c(N)c(C#N)nn1-c1ccccc1C(=O)OC", "activation": "1.23% (inactive)"},
      {"smiles": "O=C1CCC/C=C/C[C@@H](CC(=O)N(CCO)Cc2ccccc2)C(=O)NC[C@H](c2ccccc2)O1", "activation": "5.38% (inactive)"},
      {"smiles": "COc1ccc(C(CNC(=O)c2cccc(S(=O)(=O)Nc3ccc(Br)cc3)c2)N(C)C)cc1", "note": "(centres undefined)", "activation": "40.2% (active)"},
      {"smiles": "C[C@H](CO)N1C[C@H](C)[C@@H](CN(C)C(=O)Nc2ccccc2F)OCc2cn(nn2)CCCC1=O", "activation": "0.9% (inactive)"},
      {"smiles": "CCCOC(=O)c1ccc(N2C(=O)c3ccccc3C2=O)cc1", "activation": "-1.04% (inactive)"},
      {"smiles": "CN1CCCN(C(=O)C2CCCCC2)CC1", "activation": "1.26% (inactive)"},
      {"smiles": "Cc1ccc(N)cc1CN1CCN(c2ncc(Cc3ccccc3)cn2)CC1", "activation": "-0.94% (inactive)"},
      {"smiles": "O=C(CN1CCSCC1)N/N=C/c1ccc(Cl)cc1", "activation": "12.7% (inactive)"},
      {"smiles": "C=CCNC(=O)COC(=O)c1ccccc1C(=O)N(C)C1CCCCC1", "activation": "5.08% (inactive)"},
      {"smiles": "CC(=O)c1c(C)[nH]c(C(=O)OCC(=O)Nc2c(C)cccc2C)c1C", "activation": "18.7% (inactive)"},
      {"smiles": "CC(NC(=O)CC1SC(N)=NC1=O)c1ccccc1", "note": "(centres undefined)", "activation": "4.22% (inactive)"},
      {"smiles": "Nc1nonc1-n1nnc(C(=O)N/N=C/c2ccc(Cl)cc2)c1-c1ccc2c(c1)OCO2", "activation": "133% (active)"},
      {"smiles": "CC(C)CNc1cccc2c1S(=O)(=O)N[C@H](CC(C)C)CO2", "activation": "-0.51% (inactive)"},
      {"smiles": "COc1ccccc1CCn1cnc(-c2ccccc2)c1C(C)C", "activation": "8.43% (inactive)"},
      {"smiles": "Cc1cccc(N(CC(=O)N2CCOCC2)S(C)(=O)=O)c1", "activation": "0.3% (inactive)"},
      {"smiles": "CC(=O)N1C[C@@H](CO)[C@@H](N(C)C(=O)C(C)(C)C)C[C@H]1c1ccccc1Br", "activation": "3.7% (inactive)"},
      {"smiles": "O=C1C2(c3ccccc3)CN(CCCO)CC1(c1ccccc1)CN(CCCO)C2", "activation": "2.41% (inactive)"},
      {"smiles": "Nc1c(C(=O)Nc2ccc3c(c2)OCCO3)nnn1Cc1ccccc1", "activation": "0.57% (inactive)"},
      {"smiles": "COc1ccc(OC)c(NC(=O)CSc2nc3cccnc3n2C)c1", "activation": "1.87% (inactive)"},
      {"smiles": "COc1ccccc1C(=O)N1O[C@]23C=C[C@]14C[C@@H](O)CC[C@]4(C)C2CC[C@]1(C)[C@@H]([C@H](C)/C=C/[C@H](C)C(C)C)CC[C@H]13", "note": "(some centres undefined)", "activation": "-1.12% (inactive)"},
      {"smiles": "O=C(CO/N=C/c1ccccc1O)NNC(=O)c1ccccc1Cl", "activation": "8.86% (inactive)"},
      {"smiles": "Cc1nc2c(OCc3ccc(Cl)cc3)cccn2c1N(C)Cc1cccs1", "activation": "0.87% (inactive)"},
      {"smiles": "O=C(NCCc1ccccc1)/C(=C\\c1ccc([N+](=O)[O-])cc1)NC(=O)c1ccccc1", "activation": "50.3% (active)"},
      {"smiles": "CCOC(=O)c1cnc(SC)nc1Sc1ccc(Cl)cc1Cl", "activation": "9.74% (inactive)"},
      {"smiles": "Oc1ccccc1CNc1ncc(Br)cc1Br", "activation": "4.29% (inactive)"},
      {"smiles": "Brc1cnc2ccccc2c1N1CCCCC1", "activation": "5.6% (inactive)"},
      {"smiles": "CN1C(=O)C(Br)(Br)CC1c1cccnc1", "note": "(centres undefined)", "activation": "0.34% (inactive)"},
      {"smiles": "Cn1nnc(NC(=S)NC(=O)c2ccccc2)n1", "activation": "0.43% (inactive)"},
      {"smiles": "CN(C)S(=O)(=O)c1cc(C(=O)Nc2ccn(C)n2)c(Cl)cc1Cl", "activation": "2.93% (inactive)"},
      {"smiles": "CC(=O)c1ccc(Nc2nc(C(N)c3ccccc3)cs2)cc1", "note": "(centres undefined)", "activation": "4.52% (inactive)"},
      {"smiles": "CC(=O)Nc1ccc(SC[C@H](Cc2ccccc2)N2CC[C@@H](C)CCC2=O)cc1", "activation": "9.24% (inactive)"},
      {"smiles": "S=C(Nc1ccc(Br)cc1Cl)NC1CCN(Cc2ccccc2)CC1", "activation": "18% (inactive)"},
      {"smiles": "COCCN1C(=O)N(c2ccc(Cl)cc2)C(=O)C1CC(=O)Nc1cc(OC)cc(OC)c1", "note": "(centres undefined)", "activation": "18.5% (inactive)"},
      {"smiles": "O=C1NC[C@@H](c2ccccc2)OC(=O)[C@H](Cc2ccc(F)cc2)CC/C=C/C[C@H]1CC(=O)N(CCO)Cc1ccccc1", "activation": "42.6% (active)"},
      {"smiles": "Cc1cc2c(nc1C)CCCN2C", "activation": "0.42% (inactive)"},
      {"smiles": "O=C(Nc1nnc([C@H]2C[C@H](O)[C@@H](CO)O2)s1)c1cccc(Cl)c1", "activation": "2.33% (inactive)"},
      {"smiles": "Cc1cccc(NC(=O)CN2C(=O)CNC2=O)c1", "activation": "6.24% (inactive)"}
    ]}
  ]
}
